Measurements of several laboratories.
ALOX5: Polyunsaturated fatty acid 5-lipoxygenase (ALOX5, Homo sapiens, UniProt P09917)
CDK11B: Cyclin-dependent kinase 11B (CDK11B, Homo sapiens, UniProt P21127)

SMILES	target	effect on	action	technique	concentration	quantity	result
C#Cc1n[nH]c2c(-c3cn(C(C)c4ccccn4)c(=O)[nH]c3=O)cc(F)cc12 (stereo not drawn)	Protein kinase C alpha type (PRKCA, Homo sapiens, UniProt P17252)	enzyme activity	inhibitor	–	1 µM	inhibition	9.8%
N#Cc1ccc(NCCNCC(=O)N2N=CCC2C#N)nc1 (stereo not drawn)	Dipeptidyl peptidase 8 (Homo sapiens, UniProt Q6V1X1)	enzyme activity	inhibitor	–	10 µM	inhibition	15%
Nc1ncc(-c2nc(N3CCOCC3)nc(N3CCOCC3)n2)c(C(F)F)n1	Serine/threonine-protein kinase ICK (CILK1, Homo sapiens, UniProt Q9UPZ9)	binding	–	competition with immobilised ligand	10 µM	remaining binding	72%
CCN(CC)CCCC[C@H](NC(=O)[C@H](CC(C)C)NC(=O)[C@H](C)NC(=O)[C@H](Cc1ccccc1)NC(=O)c1ccc(C(C)(C)C)cc1)C(=O)N[C@@H](CO)C(=O)OC	Bromodomain-containing protein 4, BD2 (BRD4, Homo sapiens, UniProt O60885)	thermal stability	–	DSF	25 µM	ΔTm	0.2 °C
COc1cc(Nc2ncc(F)c(Nc3ccc4c(n3)NC(=O)C(C)(C)O4)n2)cc(OC)c1OC	Mitogen-activated protein kinase kinase kinase 4 (MAP3K4, Homo sapiens, UniProt Q9Y6R4)	binding	–	competition with immobilised ligand	10 µM	inhibition	71%
c1ccc(C(NCCNC(c2ccccc2)c2ccccc2)c2ccccc2)cc1	ALOX5	enzyme activity	inhibitor	–	10 µM	inhibition	99%
Cc1nn(C)cc1-c1nc2c(N3CCN(Cc4ccc(Cl)cc4)CC3)c(Cl)cnc2[nH]1	CDK11B	binding	–	competition with immobilised ligand	1 µM	remaining binding	100%
C[C@H](C(=O)N[C@H]1COc2ccccc2[C@@H]1S(C)(=O)=O)c1ccc(F)cc1	ALOX5	enzyme activity	inhibitor	–	10 µM	inhibition	13%
COc1ncccc1-c1cnn2ccc(N3CCN(C(=O)OC(C)C)CC3)nc12	CDK11B	binding	–	competition with immobilised ligand	1 µM	remaining binding	89%
